# Test results from ChEMBL document CHEMBL1132620, “Piperazine imidazo[1,5-a]quinoxaline ureas as high-affinity GABAA ligands of dual functionality” (J Med Chem, 1999).
# Active and inactive are the calls of the source. The rule behind the calls is not given here.
# How the values were obtained:
# [1] = Maximum serum concentration after po dose of 5.22 mg/kg in rats; type: ADME, organism-based; set-up: dose 5.22 mg/kg, route oral; conditions: rat
# [2] = molecular target: T1, GABA-A receptor; anion channel (Rattus norvegicus) (UniProt O09028+P15431+P18506+P18508+P19969+P20236+P23574+P23576+P28471+P28473+P30191+P62813+P63079+P63138+Q91ZM7+Q9ES14); assay: (§1) Displacement of [3H]flunitrazepam from GABA-A benzodiazepine receptor of rat cortical membranes; type: cell membranes; set-up: concentration or dose not given beside the values; conditions: Membrane, concentration not given here
# Method in brief: (§2)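 Rat membranes incubated 60 min at 4 °C with [3H]flunitrazepam, 50 µg membrane protein and graded test drug in 200 µL containing NaCl, 10 mM Hepes/Tris pH 7.4 and 1 mM MgCl2; bound ligand separated by rapid filtration on GF/B; mean affinity, SE ≤10% of mean.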
# Rattus norvegicus [3] = assay: Mean number of shocks produced by the compound in rats at a dose of 0 mg/kg was determined by vogel's punished licking assay; type: functional
# Method in brief: (§3)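 Vogel punished licking test in rats; number of shocks accepted recorded per dose group (n 6–10); each dose compared with the 0 mg/kg group of the same experiment by Wilcoxon rank sum test.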
# Rattus norvegicus [4] = assay: Mean number of shocks produced by the compound in rats at a dose of 1 mg/kg was determined by vogel's punished licking assay; type: functional; method in brief: as §3
# Rattus norvegicus [5] = assay: In vivo efficacy evaluated for ability to antagonize metrazole induced clonic convulsions in rat after ip injection; type: functional
# Rattus norvegicus [6] = assay: Geller-cook activity was determined using wilcoxon signed rank test on punished schedule at dose 1 mg/kg in rats; type: functional
# Method in brief: (§4)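 Geller–Cook conflict schedule with punished and nonpunished response rates recorded per treatment; 6 animals per dose, controls 12–17; each dose compared to its own control by Wilcoxon signed rank test, p < 0.05.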
# Rattus norvegicus [7] = assay: Geller-cook activity was determined using wilcoxon signed rank test on punished schedule at dose 3 mg/kg in rats; type: functional; method in brief: as §4
# [8] = Half-life after iv dose of 5.10 mg/kg in rats; type: ADME, organism-based; set-up: dose 5.1 mg/kg, route intravenous; conditions: rat, in vivo, 5.1 mg/kg
# [9] = Total plasma clearance after iv dose of 5.10 mg/kg in rats; type: ADME, organism-based; set-up: dose 5.1 mg/kg, route intravenous; conditions: rat, 5.1 mg/kg, read-out: Clp (converted)
# Rattus norvegicus [10] = assay: Mean number of shocks produced by the compound in rats at a dose of 0.3 mg/kg was determined by vogel's punished licking assay; type: functional; method in brief: as §3
# [11] = Area under curve was determined for the compound after iv dose of 5.10 mg/kg in rats; type: ADME, organism-based; set-up: dose 5.1 mg/kg, route intravenous; conditions: rat, in vivo, 5.1 mg/kg
# [12] = Half-life after po dose of 5.22 mg/kg in rats; type: ADME, organism-based; set-up: dose 5.22 mg/kg, route oral; conditions: rat, in vivo
# [13] = Time at which Cmax was reached was determined after po dose of 5.22 mg/kg of compound in rats; type: ADME, organism-based; set-up: dose 5.22 mg/kg, route oral; conditions: rat, in vivo
# Method in brief: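 Male Sprague–Dawley rats dosed orally with compound in a solution formulation, n = 3–4 per compound; serum drug concentrations measured over time, lower limit of quantitation 50 ng/mL. Tmax reported as the range of observed values across animals.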
# [14] = molecular target: T2, GABA-A receptor; alpha-1/beta-2/gamma-2 (Homo sapiens) (UniProt P14867+P47870+P18507); assay: (§5) In vitro GABA-mediated chloride current in A293 cells expressing GABA-A benzodiazepine receptor alpha-1-beta-2-gamma-2 subunits at 5 uM; type: functional, cell-based; conditions: HEK293
# Rattus norvegicus [15] = assay: Mean number of shocks produced by the compound in rats at a dose of 3 mg/kg was determined by vogel's punished licking assay; type: functional; method in brief: as §3
# Rattus norvegicus [16] = assay: Geller-cook activity was determined using wilcoxon signed rank test on non punished schedule at dose 1 mg/kg in rats; type: functional; method in brief: as §4
# Rattus norvegicus [17] = assay: Mean number of shocks produced by the compound in rats at a dose of 10 mg/kg was determined by vogel's punished licking assay; type: functional; method in brief: as §3
# [18] = Area under curve was determined for the compound after po dose of 5.22 mg/kg in rats; type: ADME, organism-based; set-up: dose 5.22 mg/kg, route oral; conditions: rat, in vivo
# [19] = molecular target: T1, GABA-A receptor; anion channel (Rattus norvegicus); assay: Shift in [35S]TBPS binding to GABA-A Benzodiazepine receptor of rat brain membrane
# [20] = molecular target: GABA A receptor alpha-3/beta-2/gamma-2 (Homo sapiens) (UniProt P47870+P18507+P34903); assay: In vitro GABA-mediated chloride current in A293 cells expressing GABA-A benzodiazepine receptor alpha-3-beta-2-gamma-2 subunits at 5 uM; type: functional, cell-based; conditions: HEK293
# Mus musculus [21] = assay: In vivo acute electroshock physical dependence activity in mice; Active; type: functional, organism-based
# [22] = Oral bioavailability in rats at a dose of 5.22 mg/kg; type: ADME, organism-based; conditions: rat, in vivo
# [23] = molecular target: T2, GABA-A receptor; alpha-1/beta-2/gamma-2 (Homo sapiens); assay: as §5; type: functional, cell-based; conditions: HEK293; remark: listed apart in the source
# Rattus norvegicus [24] = assay: Geller-cook activity was determined using wilcoxon signed rank test on non punished schedule at dose 3 mg/kg in rats; type: functional; method in brief: as §4
# Mus musculus [25] = assay: In vivo efficacy is evaluated by percent control of cerebellar GMP levels in (drug+stress) treated mice/mice under stress; type: functional; set-up: concentration or dose not given beside the values
# Method in brief: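 Male CF-1 mice given drug orally in vehicle 122 before electric footshock stress, controls given vehicle (1 mL/100 g); killed 30 min after treatment; cerebellum homogenized in 1% perchloric acid, iced 30 min, boiled 5 min, spun 17000g 20 min; supernatant cGMP by radioimmunoassay, expressed as % of stress control.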
# Rattus norvegicus [26] = assay: Mean number of shocks produced by CDPZ in rats at a dose of 12 mg/kg was determined by vogel's punished licking assay; type: functional; method in brief: as §3
# Mus musculus [27] = organism: Mus musculus; assay: Ability to antagonize the muscle relaxation effect in mice caused by a benzodiazepine full agonist, triazolam.; type: functional
# Method in brief: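 Muscle relaxation induced by triazolam; test compound and triazolam given separately, traction scored 30 min after dosing; ED50 for blocking the relaxant effect.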
# [28] = molecular target: GABA-A receptor; anion channel; assay: as §1; type: cell membranes, Membrane; method in brief: as §2
structure (smiles),measurement,setting,value
CCCC(=O)O.C[C@@H]1CN(C(=O)N2Cc3c(C(=O)OC(C)(C)C)ncn3-c3ccc(Cl)cc32)C[C@H](C)N1,Cmax,[1],1170 ng/mL
same,inhibition,[2],71%
same,Mean no. of shocks,Rattus norvegicus [3],3.8
same,Mean no. of shocks,Rattus norvegicus [4],3.1
same,ED50,Rattus norvegicus [5],3.7 mg/kg
same,Gellar cook activity,Rattus norvegicus [6],46
same,Gellar cook activity,Rattus norvegicus [7],27
same,half-life,[8],1.2 h
same,clearance,[9],25.2 mL/min/kg
same,Mean no. of shocks,Rattus norvegicus [10],5.3
same,AUC,[11],3540 ng·h/mL
same,half-life,[12],1.8 h
same,Tmax,[13],0.5 h
same,Change in Cl- current,[14],0.85
same,Mean no. of shocks,Rattus norvegicus [15],5.7
same,Gellar cook activity,Rattus norvegicus [16],47
same,Mean no. of shocks,Rattus norvegicus [17],12
same,AUC,[18],3570 ng·h/mL
same,Shift,[19],0.48
same,Change in Cl- current,[20],0.54
same,Acute electroshock activity,Mus musculus [21],Active
same,bioavailability,[22],101%
same,Change in Cl- current,[23],0.3
same,Gellar cook activity,Rattus norvegicus [24],43
same,Control,Mus musculus [25],64%
same,Mean no. of shocks,Rattus norvegicus [26],19
same,ED50,Mus musculus [27],> 30 mg/kg
same,Ki,[28],3.27 nM
